{"source": "ChEMBL document CHEMBL1817572", "about": "“New, potent, selective, and short-acting peptidic V1a receptor agonists” (J Med Chem, 2011)", "key": {"Vasopressin V1a receptor [1]": {"target": "Vasopressin V1a receptor (Homo sapiens, UniProt P37288)", "sequence (P37288 whole entry)": "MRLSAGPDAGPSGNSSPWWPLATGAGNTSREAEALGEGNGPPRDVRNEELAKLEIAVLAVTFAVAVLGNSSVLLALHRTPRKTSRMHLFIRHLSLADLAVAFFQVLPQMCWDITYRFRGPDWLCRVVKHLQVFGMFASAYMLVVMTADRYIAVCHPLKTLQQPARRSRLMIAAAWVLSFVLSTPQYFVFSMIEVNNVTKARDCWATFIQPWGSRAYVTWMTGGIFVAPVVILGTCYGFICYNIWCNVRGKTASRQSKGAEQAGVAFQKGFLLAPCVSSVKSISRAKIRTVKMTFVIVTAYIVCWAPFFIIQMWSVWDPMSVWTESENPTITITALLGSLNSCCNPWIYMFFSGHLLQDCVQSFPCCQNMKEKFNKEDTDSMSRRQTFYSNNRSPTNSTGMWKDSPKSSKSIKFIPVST", "experiment": "Agonist activity at recombinant human vasopressin V1a receptor expressed in HEK293 cells by luciferase reporter gene assay", "format": "functional, cell-based", "details": "read-out: EC50"}, "Vasopressin V1b receptor": {"target": "T1, Vasopressin V1b receptor (Homo sapiens, UniProt P47901)", "T1 sequence (P47901 whole entry)": "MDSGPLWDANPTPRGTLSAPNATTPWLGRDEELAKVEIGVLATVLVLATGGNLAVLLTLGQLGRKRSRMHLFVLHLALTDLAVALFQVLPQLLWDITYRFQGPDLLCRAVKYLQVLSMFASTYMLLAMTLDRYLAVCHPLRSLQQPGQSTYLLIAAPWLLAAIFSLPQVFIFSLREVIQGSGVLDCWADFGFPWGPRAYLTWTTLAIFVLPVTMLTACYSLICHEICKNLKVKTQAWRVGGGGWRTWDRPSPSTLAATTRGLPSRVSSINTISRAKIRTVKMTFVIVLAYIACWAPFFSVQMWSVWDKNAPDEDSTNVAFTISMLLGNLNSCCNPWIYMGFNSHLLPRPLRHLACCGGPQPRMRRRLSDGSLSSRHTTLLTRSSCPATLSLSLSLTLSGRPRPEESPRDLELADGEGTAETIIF", "experiment": "Agonist activity at recombinant human vasopressin V1b receptor expressed in Flp-In-293 cells by luciferase reporter gene assay", "format": "functional, cell-based", "details": "read-out: EC50", "how_it_was_run": "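Reporter gene assays in HEK293 cells transiently cotransfected with V1a (human or rat) or human V2 receptor vector plus NFAT-luciferase (V1a) or CRE-luciferase (V2) reporter; V1b in Flp-In-293 stably expressing receptor, OT in CHO-K1 stably expressing receptor, both transiently transfected with NFAT-luciferase. Two days post-transfection, peptides added for 5 h at 37 °C, lysis with luciferin, luminescence read.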"}, "[2]": {"target": "Vasopressin V1a/V2 (Homo sapiens) (UniProt P30518+P37288)", "sequence (P30518 whole entry, looked up)": "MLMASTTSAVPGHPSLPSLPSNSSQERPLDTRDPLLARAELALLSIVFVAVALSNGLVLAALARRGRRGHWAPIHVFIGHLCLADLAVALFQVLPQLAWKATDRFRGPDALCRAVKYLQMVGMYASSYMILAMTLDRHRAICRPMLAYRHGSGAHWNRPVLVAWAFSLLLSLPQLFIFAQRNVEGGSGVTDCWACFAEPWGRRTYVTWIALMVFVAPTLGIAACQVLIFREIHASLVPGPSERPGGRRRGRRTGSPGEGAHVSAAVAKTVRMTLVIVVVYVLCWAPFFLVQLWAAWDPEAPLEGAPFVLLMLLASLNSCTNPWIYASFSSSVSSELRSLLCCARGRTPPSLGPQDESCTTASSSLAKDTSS", "sequence (P37288 whole entry, looked up)": "as the sequence (P37288 whole entry) above", "experiment": "Selectivity ratio of EC50 for human vasopressin V2 receptor to EC50 for human vasopressin V1a receptor"}, "Homo sapiens [3]": {"species_on_record": "Homo sapiens", "experiment": "Selectivity ratio of EC50 for human vasopressin V1b receptor to EC50 for human vasopressin V1a receptor"}, "Homo sapiens [4]": {"species_on_record": "Homo sapiens", "experiment": "Selectivity ratio of EC50 for human oxytocin receptor to EC50 for human vasopressin V1a receptor"}, "Vasopressin V2 receptor": {"target": "Vasopressin V2 receptor (Homo sapiens, UniProt P30518)", "sequence (P30518 whole entry)": "as the sequence (P30518 whole entry, looked up) above", "experiment": "Agonist activity at recombinant human vasopressin V2 receptor expressed in HEK293 cells by luciferase reporter gene assay", "format": "functional, cell-based", "details": "read-out: EC50"}, "Oxytocin receptor": {"target": "T2, Oxytocin receptor (Homo sapiens, UniProt P30559)", "T2 sequence (P30559 whole entry)": "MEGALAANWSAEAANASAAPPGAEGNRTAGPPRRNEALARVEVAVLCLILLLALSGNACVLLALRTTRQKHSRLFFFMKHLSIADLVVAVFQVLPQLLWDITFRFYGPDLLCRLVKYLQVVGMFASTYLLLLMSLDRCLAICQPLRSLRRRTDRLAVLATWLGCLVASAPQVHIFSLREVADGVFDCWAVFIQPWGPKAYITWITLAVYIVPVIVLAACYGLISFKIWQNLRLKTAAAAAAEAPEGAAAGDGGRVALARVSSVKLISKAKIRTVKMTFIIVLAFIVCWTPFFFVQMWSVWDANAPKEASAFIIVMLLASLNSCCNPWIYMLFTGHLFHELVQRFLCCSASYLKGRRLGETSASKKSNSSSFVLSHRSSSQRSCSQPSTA", "experiment": "Agonist activity at human OT receptor expressed in CHO-K1 cells by luciferase reporter gene assay", "format": "functional, cell-based"}, "Vasopressin V1a receptor [5]": {"target": "Vasopressin V1a receptor (Rattus norvegicus, UniProt P30560)", "sequence (P30560 whole entry)": "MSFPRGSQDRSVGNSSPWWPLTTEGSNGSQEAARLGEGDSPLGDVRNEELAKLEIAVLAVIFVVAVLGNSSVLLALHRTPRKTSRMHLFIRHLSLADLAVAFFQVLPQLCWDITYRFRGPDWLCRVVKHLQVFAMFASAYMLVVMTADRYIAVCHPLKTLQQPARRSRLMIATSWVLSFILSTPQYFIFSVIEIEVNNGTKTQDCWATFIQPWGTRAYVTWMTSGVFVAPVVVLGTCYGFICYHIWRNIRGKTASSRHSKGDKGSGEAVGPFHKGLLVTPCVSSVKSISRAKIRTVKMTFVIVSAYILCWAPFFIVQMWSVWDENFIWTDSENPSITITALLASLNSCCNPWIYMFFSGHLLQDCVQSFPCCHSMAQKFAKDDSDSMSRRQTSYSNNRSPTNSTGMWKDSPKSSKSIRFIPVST", "experiment": "Agonist activity at recombinant rat vasopressin V1a receptor expressed in HEK293 cells by luciferase reporter gene assay", "format": "functional, cell-based", "details": "read-out: EC50"}, "Rattus norvegicus": {"test_system": "Rattus norvegicus", "experiment": "Vasoconstriction in Wistar rat assessed as assessed as decay in vasopressive duration of action at 60 nmol/kg, iv bolus measured over 10 sec interval", "format": "functional", "how_it_was_run": "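Fasted male Wistar rats (206–340 g) under isoflurane, then thiobutabarbital 150 mg/kg ip, ventilated, 37–38 °C, with carotid pressure and jugular dosing. Dibenamine 1.8 mg/rat iv pretreatment. Sequence: iv boluses (0.5 mL/kg) of heparinized vehicle, then two reference doses of 0.1 nmol/kg, then two test doses; one matches the reference diastolic pressure rise. Relative duration = reference decay rate / test decay rate; mean ± SEM.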"}}, "note": "Bridge positions count the residues as written; N and C are the ends. Square brackets hold non-standard residues; d marks the D form. Peptide text beside a SMILES is read from it. Orn(iPr) = CC(C)NCCC[C@H](N)C(=O)O; Cha = N[C@@H](CC1CCCCC1)C(=O)O"}
{"smiles": "CC[C@H](C)[C@@H]1NC(=O)[C@H](CC2CCCCC2)NC(=O)[C@@H](N)CSSC[C@@H](C(=O)N2CCC[C@H]2C(=O)N[C@@H](CCCNC(C)C)C(=O)NCC(N)=O)NC(=O)[C@H](CC(N)=O)NC(=O)[C@H](CC(N)=O)NC1=O", "note": "(H-C[Cha]INNCP[Orn(iPr)]G-NH2; disulfide 1-6)", "values": [{"measurement": "EC50", "setting": "Vasopressin V1a receptor [1]", "value": 1.4, "unit": "nM"}, {"measurement": "EC50", "setting": "Vasopressin V1b receptor", "value": 110, "unit": "nM"}, {"measurement": "Ratio EC50", "setting": "[2]", "value": 690}, {"measurement": "Ratio EC50", "setting": "Homo sapiens [3]", "value": 78}, {"measurement": "Ratio EC50", "setting": "Homo sapiens [4]", "value": "> 7100"}, {"measurement": "EC50", "setting": "Vasopressin V2 receptor", "value": 970, "unit": "nM"}, {"measurement": "EC50", "setting": "Oxytocin receptor; cho-k1, read-out: EC50", "value": "> 10000", "unit": "nM"}, {"measurement": "EC50", "setting": "Oxytocin receptor; read-out: pEC50 (converted)", "value": "> 10000", "unit": "nM"}, {"measurement": "EC50", "setting": "Vasopressin V1a receptor [5]", "value": 57, "unit": "nM"}, {"measurement": "Time", "setting": "Rattus norvegicus", "value": 4.1, "unit": "unitless ratio"}]}
